Laboratory results taken from ChEMBL document CHEMBL4354825, “Design and Synthesis of Basic Selective Estrogen Receptor Degraders for Endocrine Therapy Resistant Breast Cancer” (J Med Chem, 2019).
The source made the active and inactive calls. The rule behind the calls is not given here.

Key:
[1] = AUClast in C57BL/6 mouse brain at 50 mg/kg, po measured upto 24 hrs by LC-MS/MS analysis; assay type: ADME, organism-based; parameters: dose 50 mg/kg, time < 24 hr, route oral; details: in vivo
Procedure, shortened: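 Full PK run by a contract lab. Dosing was 50 mg/kg p.o. in water and 10% SBE-β-CD/PEG-400 (9:1 v/v), and 5 mg/kg i.v. Sampling at 0.25, 0.5, 1, 2, 4, 8 and 24 h (N = 5). Plasma samples were diluted in 50% acetonitrile and quantified by LC-MS/MS against standards serially diluted in 50% acetonitrile. Brain was also sampled after the oral dose.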

T47D = test: Cytotoxicity against human T47D 3D spheroid cells harboring Y537S mutant assessed as reduction in tumor cell viability at 10 nM incubated for 14 days by celltiter-glo 3D cell viability assay
Homo sapiens = species on record: Homo sapiens; test: Cytotoxicity against human MCF7:WS8 3D spheroid cells assessed as reduction in tumor spheroid size at 10 nM incubated for 14 days

With Cc1cc(F)cc(C)c1C(=O)c1sc2cc(O)ccc2c1Oc1ccc(OC2CN(CCCF)C2)cc1 the AUClast [1] was 2106 ng·h/mL, the Activity (T47D) was “Active” and the Activity (Homo sapiens) was “Active”.
